According to ChEMBL document CHEMBL1143701, “O2-acetoxymethyl-protected diazeniumdiolate-based NSAIDs (NONO-NSAIDs): synthesis, nitric oxide release, and biological evaluation studies” (Bioorg Med Chem, 2007):

Tests used:
[1] = Effect on nitric oxide release in presence of porcine liver esterase per mole using sievers […]; format: functional
In short: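 Porcine liver esterase (10 μL of suspension in 3.2 M ammonium sulfate) in 3 mL phosphate buffer pH 8.0; 10 μL of 46 or 77 mM DMSO stock injected; NO carried by nitrogen purge to chemiluminescence analyzer, quantified against calibration curve; time to 100% theoretical NO read graphically.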

[2] = biological target: T1, Prostaglandin G/H synthase 1 (Ovis aries, UniProt P05979); assay: Inhibition of ovine COX1 by enzyme immuno assay
T1 sequence (P05979 whole entry): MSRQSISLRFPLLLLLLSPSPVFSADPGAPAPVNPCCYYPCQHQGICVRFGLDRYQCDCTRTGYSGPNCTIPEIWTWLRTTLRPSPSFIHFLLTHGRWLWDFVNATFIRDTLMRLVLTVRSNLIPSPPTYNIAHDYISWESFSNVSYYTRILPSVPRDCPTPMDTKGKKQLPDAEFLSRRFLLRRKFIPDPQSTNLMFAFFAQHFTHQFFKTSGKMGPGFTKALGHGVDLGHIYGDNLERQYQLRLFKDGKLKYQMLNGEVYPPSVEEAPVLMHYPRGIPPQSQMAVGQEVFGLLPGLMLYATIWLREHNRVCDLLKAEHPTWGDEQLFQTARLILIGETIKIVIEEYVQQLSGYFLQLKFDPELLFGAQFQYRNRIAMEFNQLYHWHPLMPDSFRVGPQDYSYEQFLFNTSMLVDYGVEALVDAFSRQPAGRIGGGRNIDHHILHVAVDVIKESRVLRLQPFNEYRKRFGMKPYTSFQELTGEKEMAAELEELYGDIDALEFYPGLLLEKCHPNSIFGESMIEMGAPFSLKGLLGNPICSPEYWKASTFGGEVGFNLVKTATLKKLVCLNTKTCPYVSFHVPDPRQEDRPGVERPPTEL

[3] = Effect on nitric oxide release in pH 7.4 PBS buffer using sievers […]; format: functional
In short: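 Prodrug in DMSO (46 or 77 mM stock), 10 μL injected into 3 mL deoxygenated phosphate buffer pH 7.4 at 37 °C in sealed cell; NO swept by nitrogen purge to chemiluminescence analyzer calibrated with NO/He standards; mol NO/mol compound from integrated peak area; time to ~50% of theoretical NO read graphically.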

[4] = system: Rattus norvegicus; assay: Gastric damage production in rat assessed as gastric ulcer index at 0.08 mmol/kg, po after 6 hrs; format: functional, Stomach
In short: (§1)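 Rats fasted 24 h (water allowed), given single oral dose suspended in 1.7 mL 1% methylcellulose; vehicle controls. Killed 6 h later by CO2; stomachs opened along greater curvature and ulcer lengths scored under magnifier. Ulcer index = total ulcer length (mm) summed over stomachs divided by animals (n = 4); mean ± SEM.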

[5] = system: Rattus norvegicus; assay: Antiinflammatory activity against carrageenan-induced rat paw edema in orally dosed rat after 3 hrs; format: functional; details: po, read-out: ID50 (the source's name)
[6] = system: Rattus norvegicus; assay: Gastric damage production in rat assessed as gastric ulcer index at 1.38 mmol/kg, po after 6 hrs; format: functional, Stomach; in short: as §1
[7] = system: Rattus norvegicus; assay: Gastric damage production in rat assessed as gastric ulcer index at 1.21 mmol/kg, po after 6 hrs; format: functional, Stomach; in short: as §1

| SMILES | Activity [1] [mol/mol] | IC50 [2] [µM] | Activity [3] [mol/mol] | Activity [4] | ED50 [5] [µmol/kg] | Activity [6] | Activity [7] |
| --- | --- | --- | --- | --- | --- | --- | --- |
| CC(=O)Oc1ccccc1C(=O)O [ASPIRIN] |  |  |  |  | 714 | 57.4 |  |
| COc1ccc2c(c1)c(CC(=O)O)c(C)n2C(=O)c1ccc(Cl)cc1 [INDOMETHACIN] |  |  |  |  | 11.7 |  |  |
| CC(C)Cc1ccc(C(C)C(=O)O)cc1 (configuration not stated) [IBUPROFEN] |  |  |  |  | 327 |  | 45.8 |

Further lines, with some results ahead:

| Activity [1] [mol/mol] | IC50 [2] [µM] | SMILES | Activity [3] [mol/mol] | Activity [4] | ED50 [5] [µmol/kg] | Activity [6] | Activity [7] |
| --- | --- | --- | --- | --- | --- | --- | --- |
| 2 | > 100 | COc1ccc2c(c1)c(CC(=O)OCCN(C)/[N+]([O-])=N/OCOC(C)=O)c(C)n2C(=O)c1ccc(Cl)cc1 | 0.9 | 1.3 | 20.3 |  |  |
| 2 | > 100 | CC(=O)OCO/N=[N+](\[O-])N(C)CCOC(=O)c1ccccc1OC(C)=O | 1 |  | 553 | 0.84 |  |
| 2 | > 100 | CC(=O)OCO/N=[N+](\[O-])N(C)CCOC(=O)C(C)c1ccc(CC(C)C)cc1 (configuration not stated) | 1.1 |  | 175 |  | 0 |
| 2 |  | CC(=O)OCO/N=[N+](\[O-])N(C)CCO | 1 |  |  |  |  |
